Results published in ChEMBL document CHEMBL1131571, “Potent, selective, and orally bioavailable tricyclic pyridyl acetamide N-oxide inhibitors of farnesyl protein transferase with enhanced in vivo antitumor activity” (J Med Chem, 1998).

Legend:
[1] = tested on: COS-1; assay: Inhibitory activity was measured against COS cell; assay type: functional, cell-based, Cercopithecidae; conditions: Chlorocebus aethiops
Procedure, shortened: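 Inhibition of intracellular H-Ras processing, measured in transfected Cos cells.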

[2] = tested on: DLD-1; assay: The inhibition of growth of solid tumor in DLD-1 model was measured at 10 mg/kg after po administration. 0.1<p<0.25; assay type: functional; conditions: Homo sapiens
[3] = maximum concentration was measured when administered through oral route in mice; assay type: ADME, organism-based; design: route oral; conditions: mouse, in vivo
Procedure, shortened: (§1)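 Mice received a single 25 mg/kg dose, as HCl salt in 20% hydroxypropyl-β-cyclodextrin, either orally or iv by tail vein. Blood was taken by cardiac puncture after CO2 euthanasia at nine times from 2 min to 24 h, with two mice per time point. Serum was acetonitrile-precipitated and quantified by HPLC-APCI tandem MS. AUC was derived by the linear trapezoidal rule on mean concentrations. Bioavailability is the oral/iv AUC ratio, from different animals. Cmax is the highest mean oral concentration. Half-life was estimated graphically after iv dosing.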

[4] = tested on: DLD-1; assay: The inhibition of growth of solid tumor in DLD-1 model was measured at 50 mg/kg after po administration. 0.01<p<0.025; assay type: functional; conditions: Homo sapiens
[5] = Area under the concentration time curve (AUC) taken for 0-24 hr was measured when administered through oral route in mice; assay type: ADME, organism-based; design: time < 24 hr, route oral; conditions: mouse, in vivo; procedure, shortened: as §1
[6] = Oral bioavailability in mouse; assay type: ADME, organism-based; conditions: in vivo; procedure, shortened: as §1
[7] = target: Protein farnesyltransferase (Homo sapiens, UniProt P49354+P49356); assay: Inhibition of Farnesyltransferase; assay type: protein-complex assay
Procedure, shortened: (§2)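 Radiometric transfer assays measuring trichloroacetic acid-precipitable label. FPT: [3H]farnesyl from [3H]farnesyl pyrophosphate onto Ha-Ras-CVLS. GGPT-1: [3H]geranylgeranyl from [3H]geranylgeranyl diphosphate onto Ha-Ras-CVLL.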

[8] = Biological half life was measured when given iv route in mice; assay type: ADME, organism-based; conditions: mouse, in vivo; procedure, shortened: as §1
[9] = Area under the concentration time curve (AUC) taken for 0-24 hr was measured when administered through iv route in mice; assay type: ADME, organism-based; design: time < 24 hr, route intravenous; conditions: mouse, in vivo; procedure, shortened: as §1
[10] = Inhibition of Geranylgeranyl transferase; design: species or system Homo sapiens; procedure, shortened: as §2
[11] = tested on: DLD-1; assay: The inhibition of growth of solid tumor in DLD-1 model was measured at 10 mg/kg after po administration. 0.05<p<0.1; assay type: functional; conditions: Homo sapiens
[12] = tested on: DLD-1; assay: The inhibition of growth of solid tumor in DLD-1 model was measured at 50 mg/kg after po administration. p<0.01; assay type: functional; conditions: Homo sapiens
[13] = tested on: DLD-1; assay: The inhibition of growth of solid tumor in DLD-1 model was measured at 10 mg/kg after po administration. 0.01<p<0.025; assay type: functional; conditions: Homo sapiens

| Cmax [3] [ng/mL] | AUC at 24 h [5] [ng·h/mL] | bioavailability [6] [%] | IC50 [7] [nM] | half-life [8] [min] | AUC at 24 h [9] [ng·h/mL] | IC50 [10] [nM] | Compound | IC50 [1] [nM] | inhibition in vivo at 10 mg/kg [2] [%] | inhibition in vivo at 50 mg/kg [4] [%] | inhibition in vivo at 10 mg/kg [11] [%] | inhibition in vivo at 50 mg/kg [12] [%] | inhibition in vivo at 10 mg/kg [13] [%] |
| --- | --- | --- | --- | --- | --- | --- | --- | --- | --- | --- | --- | --- | --- |
| 10000 | 4100 | 38 | 40 | 46 | 10600 | > 38000 | O=C(Cc1cc[n+]([O-])cc1)N1CCC(C2c3ccc(Cl)cc3CCc3cc(Br)cnc32)CC1 (stereo unspecified) | 400 | 38 | 60 |  |  |  |
| 11000 | 19000 | 100 | 30 | 26.6 | 18600 | > 38000 | O=C(Cc1cc[n+]([O-])cc1)N1CCC(C2c3ccc(Cl)cc3C=Cc3cc(Br)cnc32)CC1 (stereo unspecified) | 700 |  |  | 21 | 37 |  |
| 12000 | 84900 | 100 | 40 | 82.2 | 43700 | > 33000 | O=C(Cc1cc[n+]([O-])cc1)N1CCC(C2c3ccc(Cl)cc3C=C(Br)c3cc(Br)cnc32)CC1 (stereo unspecified) | 600 |  |  |  | 70 | 52 |
| 10000 |  | 75 |  | 48 |  | 38000 | O=C(Cc1cc[n+]([O-])cc1)N1CCC(=C2c3ccc(Cl)cc3CCc3cc(Br)cnc32)CC1 |  |  |  |  | 40 | 28 |
